What is called IC50 is the concentration needed to halve the response being measured.

The test system of experiment [1] is human dermal fibroblasts (HDFs). Kind of experiment: MTT dose response assay, HDFs in 2D and 3D PCL 96-well plates. Type of experiment: cell-based. The following applies: HDF, 72 h, mean of three experiments ± SEM. An outline of the steps: (§1)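 Accutase-detached cells seeded at 7000 (2D) or 21,000 (3D; O2-plasma-treated, ethanol-sterilized PCL fibre-mesh wells) per 180 μL. After 24 h normoxic attachment, compound added, then 72 h at 18 % O2/5 % CO2 or 1 % O2. MTT (20 μL of 5 mg/mL) 2 h; formazan dissolved in DMSO (2D 15 min, 3D 2 h shaking); absorbance background-subtracted. IC50 = 50 % MTT reduction; ≥3 experiments, 3–6 wells/concentration.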

Experiment [2] concerns JIMT-1 breast cancer cells. In words: MTT dose response assay, JIMT-1 cells in 2D and 3D PCL 96-well plates. Type of experiment: cell-based, human. As to conditions: JIMT-1, 2D culture, hypoxia (1 % O2), 72 h, mean of three experiments ± SEM. A digest of the protocol:
as §1

The test system of experiment [3] is JIMT-1 cells. As to conditions: JIMT-1, 2D cultures, normoxia, FBS-supplemented medium; cited from earlier work.

In the case of “salinomycin analogue 20-ethyl carbonate-Na [SAEC]”, the IC50 in experiment [1] (2D culture, hypoxia (1 % O2)) was 239 ± 6.2 nM; in experiment [1] (2D culture, normoxia (18 % O2)), 97.7 ± 11.8 nM; in experiment [1] (3D culture, hypoxia (1 % O2)) it was 316 ± 35.1 nM; in experiment [1] (3D culture, normoxia (18 % O2)), 150 ± 34.4 nM; in experiment [2], 80.4 ± 13.3 nM; in experiment [3] it was 90 ± 0.02 nM.

The values are drawn from PMC8024882 (Toxicology Reports, 2021).
